# Measured values pooled from the literature.
# Compare with care: the assays were run in different laboratories.
# Target: Homeodomain-interacting protein kinase 1 (HIPK1, Homo sapiens, UniProt Q86Z02)
assay,setting,endpoint,value,Compound
binding,1 µM,remaining binding,103%,COc1ccc2oc(-c3ccc4nc(N)oc4c3)c/c(=N\c3ccccc3NC(=O)CCN)c2c1
"enzyme activity, inhibitor",1 µM,inhibition,26%,C=CC(=O)N1CCC([C@@H]2CCNc3c(C(N)=O)c(-c4ccc(Oc5ccccc5)cc4)nn32)CC1
"binding, competition with immobilised ligand",0.5 µM,remaining binding,88%,CCCCC(=O)Nc1ccc(-c2ccc3ncn(CCC)c(=O)c3c2)cn1
"enzyme activity, inhibitor",1 µM,inhibition,22%,C=CC(=O)N1CCC[C@@H](n2nc(-c3ccc(Oc4ccccc4)cc3)c3c(N)ncnc32)C1
"binding, competition with immobilised ligand",1 µM,remaining binding,93%,Cc1ccc(NC(=O)c2ccnc(C(F)(F)F)c2)cc1-c1cc(OCCO)nc(N2CCOCC2)c1
binding,0.1 µM,remaining binding,6.7%,C1=C/COCc2cc(ccc2OCCN2CCCC2)Nc2nccc(n2)-c2cccc(c2)COC/1
"enzyme activity, inhibitor",0.2 µM,inhibition,22.6%,C#Cc1cc(-c2cc(Nc3nc(N[C@@H](C)c4ccc(F)cn4)ncc3Cl)n[nH]2)ccc1C=O
"binding, competition with immobilised ligand",1 µM,remaining binding,45%,C[C@H]1CC[C@H](n2c3cnccc3c3cnc(Nc4ccc5c(n4)CCN(C(=O)CO)C5)nc32)CC1
